Measured values published in ChEMBL document CHEMBL1148686, “Synthesis and anticonvulsant activity of new N-1',N-3'-disubstituted-2'H,3H,5'H-spiro-(2-benzofuran-1,4'-imidazolidine)-2',3,5'-triones” (2006).
Activity calls are given as the source filed them. No cut-off for these calls is given here.

Legend:
Mus musculus [1] = assay: Protection against electroshock-induced convulsions in ip dosed mouse after 0.5 hrs by MES assay; assay type: functional
Procedure, shortened: (§1)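 Mice were dosed intraperitoneally with test drug, positive control or vehicle (DMSO) 30 min before electroshock at 50 mA for 0.2 s. The end-point was the hind limb tonic extensor component. Doses up to 300 mg/kg. Done in triplicate (n = 3). ED50 in mg/kg was derived by non-linear regression and given as mean with 95% confidence intervals.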

Mus musculus [2] = assay: Protection against PTZ-induced convulsions in mouse up to 300 mg/kg, ip after 0.5 hrs by scPTZ assay; assay type: functional, organism-based; parameters: dose 300 mg/kg
Procedure, shortened: (§2)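 Mice received test drug, positive control or vehicle (DMSO) intraperitoneally 30 min before a subcutaneous PTZ injection at 80 mg/kg. The end-point was clonic seizure lasting more than 5 s. Tested up to 300 mg/kg. Run in triplicate (n = 3). ED50 in mg/kg was found by non-linear regression, as mean with 95% confidence intervals.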

Mus musculus [3] = assay: Protection against PTZ-induced convulsions in ip dosed mouse after 0.5 hrs by scPTZ assay; assay type: functional; procedure, shortened: as §2
Mus musculus [4] = assay: Protection against electroshock-induced convulsions in mouse up to 300 mg/kg, ip after 0.5 hrs by MES assay; assay type: functional, organism-based; parameters: dose 300 mg/kg; procedure, shortened: as §1
Mus musculus [5] = assay: Protection against electroshock-induced convulsions in mouse at 300 mg/kg, ip after 0.5 hrs by MES assay; assay type: functional, organism-based; parameters: dose 300 mg/kg; procedure, shortened: as §1
Mus musculus [6] = assay: Protection against PTZ-induced convulsions in mouse at 300 mg/kg, ip after 0.5 hrs by scPTZ assay; assay type: functional, organism-based; parameters: dose 300 mg/kg; procedure, shortened: as §2

Row | SMILES | ED50 (Mus musculus [1]) [mg/kg] | ED50 (Mus musculus [3]) [mg/kg] | Activity (Mus musculus [4]) | also measured
1 | O=C1NC(=O)C(c2ccccc2)(c2ccccc2)N1 [PHENYTOIN] | 8.1 |  |  | Activity (Mus musculus [2]): inactive
2 | CCC1(c2ccccc2)C(=O)NC(=O)NC1=O [PHENOBARBITAL] |  | 20 | inactive | 
3 | CCN1C(=O)N(c2ccccc2)C(=O)C12OC(=O)c1ccccc12 (stereo not given) | 81 | 54.8 |  | 
4 | CN1C(=O)N(c2ccccc2)C(=O)C12OC(=O)c1ccccc12 (stereo not given) |  | 96.8 |  | Activity (Mus musculus [5]): Active
5 | CN1C(=O)N(c2ccc(F)cc2)C(=O)C12OC(=O)c1ccccc12 (stereo not given) | > 100 | 87.1 |  | 
6 | CCN1C(=O)N(c2ccc(OC)cc2)C(=O)C12OC(=O)c1ccccc12 (stereo not given) |  | 82.5 |  | Activity (Mus musculus [5]): Active
7 | CCCCN1C(=O)N(CCCC)C2(OC(=O)c3ccccc32)C1=O (stereo not given) |  | > 100 |  | Activity (Mus musculus [5]): Active
8 | O=C1OC2(C(=O)N(C3CCCCC3)C(=O)N2C2CCCCC2)c2ccccc21 (stereo not given) |  |  | inactive | Activity (Mus musculus [2]): inactive
9 | CCCN1C(=O)N(CCC)C2(OC(=O)c3ccccc32)C1=O (stereo not given) | > 100 | 78.5 |  | 
10 | CN1C(=S)N(c2ccccc2)C(=O)C12OC(=O)c1ccccc12 (stereo not given) |  |  | inactive | Activity (Mus musculus [6]): Active
11 | CC(C)N1C(=O)N(C(C)C)C2(OC(=O)c3ccccc32)C1=O (stereo not given) |  |  | inactive | Activity (Mus musculus [6]): Active
12 | CN1C(=O)N(c2ccc(C(F)(F)F)cc2)C(=O)C12OC(=O)c1ccccc12 (stereo not given) | > 100 | > 100 |  | 
13 | CCN1C(=O)N(C)C(=O)C12OC(=O)c1ccccc12 (stereo not given) |  |  | inactive | Activity (Mus musculus [6]): Active
14 | CCN1C(=O)N(c2ccc([N+](=O)[O-])cc2)C(=O)C12OC(=O)c1ccccc12 (stereo not given) |  | 41.8 | inactive | 
15 | CCN1C(=O)N(c2ccc(F)cc2)C(=O)C12OC(=O)c1ccccc12 (stereo not given) | > 100 | 85.8 |  | 
